Screening data as filed in PubChem BioAssay.
In the library only some 2% were active in any assay of this set; here they are far more common.
GPR7 antagonist: blocks human GPR7 receptor signaling; P48145; GPR7-expressing cells, fluorescence antagonist assay; inhibition, % at 4.4 µM; 290,000 compounds, 1.1% hits; in the data active = inhibition above about 16%, passing the limit was not always enough;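 note: cells stimulated with the agonist NPW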
Target sequence (P48145 whole entry, looked up): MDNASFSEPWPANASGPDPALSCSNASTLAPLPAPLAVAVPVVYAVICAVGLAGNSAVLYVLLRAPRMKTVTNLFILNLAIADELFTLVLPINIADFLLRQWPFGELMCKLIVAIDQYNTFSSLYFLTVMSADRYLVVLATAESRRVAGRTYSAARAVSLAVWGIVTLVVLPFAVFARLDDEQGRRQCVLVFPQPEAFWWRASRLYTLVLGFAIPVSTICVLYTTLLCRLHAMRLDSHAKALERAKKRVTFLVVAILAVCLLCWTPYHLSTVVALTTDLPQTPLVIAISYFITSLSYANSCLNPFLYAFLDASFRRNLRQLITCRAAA
CRFBP-R2 agonist: agonists of human CRF-binding protein/CRF-R2 receptor complex; HEK293 CRF-R2/CRF-BP, calcium dye fluorescence (FLIPR); percent of saturating CRF peptide response; 350,000 compounds, 0.46% hits; activation, % at 13.2 µM;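 active = activation of at least 50%, plus an integration ratio under a set limit after plate pattern correction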
CRFBP-R2 block: blocks CRF-induced signaling of the CRF-BP/CRF-R2 complex; HEK293 CRF-R2/CRF-BP, CRF-induced calcium fluorescence; inhibition, % at 11.8 µM; AID 588475; 350,000 compounds, 0.59% hits;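 active = inhibition of the ligand-induced calcium signal above about 50% at the single tested concentration, limit read from the data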
TRPML3 ag: human mucolipin-3 channel agonism. Q8TDD5. HEK293 TRPML3-YFP, Fluo-8 calcium fluorescence; 100% = the carbachol control signal. activation, % at 3 µM. 220,000 compounds, 0.29% hits;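 active = activation above its plate's cutoff, the mean activation of the plate's test wells plus 3 SD, cut at about 12% in these data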
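Test system: HEK293 cells stably carrying human TRPML3-YFP; Doses: single dose, 3 µM final nominal compound, 0.3% DMSO final; Schedule: dye loading 1 h 37 °C then 30 min ambient, 125 s read; Technique: Fluo-8 calcium fluorescence; Benchmarks: high control carbachol 87 µM, low control DMSO.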
TRPN1 ag: agonists of zebrafish TRPN1 channel; activation, % at 3 µM; 220,000 compounds, 0.18% hits; HEK293 zebrafish TRPN1-YFP, Fluo-8 calcium fluorescence; 100% = response to 87 µM carbachol;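 active = activation above its plate's cutoff, the mean activation of test wells on that plate plus 3 SD, cut at about 19% in these data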
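Material: zebrafish TRPN1-YFP in HEK293 cells. Doses: one dose of 3 µM, 0.3% DMSO. Incubation: dye 1 h 37 °C plus 30 min RT. Measured by: intracellular calcium fluorescence with Fluo-8.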
Hits are given with their value; - = inactive; . = not tested or not shown.

SMILES	GPR7 antagonist	CRFBP-R2 agonist	CRFBP-R2 block	TRPML3 ag	TRPN1 ag
COc1ccc(-c2noc(-c3ccccc3C(=O)Nc3cccnc3)n2)cc1	14	-	-	-	-
O/C(=C\c1nc2ccccc2[nH]1)c1cccs1	-	-	-	.	.
COCCCN1C(=O)C2C(C(=O)Nc3cc(C)cc(C)c3)C3C=CC2(O3)C1C(=O)NC1CCCCC1 (configuration not stated)	-	-	-	.	.
FC(F)(F)c1nnc2sc(-c3cccs3)nn12	-	-	52	-	-
COc1cc(Cl)c(C)cc1NC(=O)COC(=O)C(NS(=O)(=O)c1ccc(Cl)cc1)C(C)O (configuration not stated)	-	-	-	-	-
N#CC1=C(N)OC2=C(CC/C2=C\c2ccccc2Cl)C1c1ccccc1Cl (configuration not stated)	-	90.8	-	-	-
CCc1nc(CNC(=O)C2CCC(=O)N(CCc3cccc(F)c3)C2)no1 (configuration not stated)	-	-	-	.	.
Nc1cccc(N2C(=O)c3cccc4c(N)ccc(c34)C2=O)c1	-	162.2	-	.	.
O=C(Nc1ccc(Oc2ccccc2)cc1)C1CCCN(c2ncccn2)C1 (configuration not stated)	-	58	-	-	-
Cc1ccc(C(C)C)c(OCc2nn(CC(=O)c3ccc(Cl)cc3)c3[n+]2CCCCC3)c1	37.7	-	-	-	-
COc1ccc(N(CC(=O)NCCc2ccc(OC)c(OC)c2)S(=O)(=O)c2c(C)noc2C)cc1	-	-	108	.	.
CC(=O)C1CCC2C3CC(O)C4=CC(=O)CCC4(C)C3C(=O)CC12C (configuration not stated)	.	-	-	.	.
CCOC(=O)C1CCN(CC(=O)Nc2c(C(=O)OC)[nH]c3ccc(Cl)cc23)CC1	18.0	-	-	-	-
O=C1/C(=C/c2ccc(O)c([N+](=O)[O-])c2)SC(=S)N1Cc1ccccc1	-	-	108.3	-	-
Cc1c(CCOC(=O)c2ccccc2)sc[n+]1CC(=O)c1ccc(Br)cc1	20	-	-	.	.
O=C(O)C1OC1(c1ccccc1Cl)c1ccccc1Cl (configuration not stated)	.	-	69	.	.
CCOc1ccc(N2CC(C(=O)NCc3nnnn3-c3ccc(C)c(C)c3)CC2=O)cc1 (configuration not stated)	-	-	54	.	.
Cc1ccc(-c2ccc(CN3C(C)C(=O)N(Cc4cn(Cc5ccco5)nn4)CCS3(=O)=O)cc2)cc1 (configuration not stated)	.	-	-	.	.
COc1ccc(C2=NN(C)C(=NCc3ccccc3)SC2)cc1	-	-	62	-	-
Cc1ccc(C)c(NC(=O)CSc2nnc(NC(=O)C3CC3)s2)c1	-	-	-	.	.
Cc1ccccc1NC(=O)c1ccc(-c2ccc(Cl)cc2Cl)o1	-	-	66.2	-	-
N/C(Cc1cccc2ccccc12)=N\O	-	-	-	-	-
CC(=O)Nc1cccc(OCc2cnc(Cl)s2)c1	19.9	-	-	-	-
COc1cc(/C=C2\SC(=S)N(NS(=O)(=O)c3ccccc3)C2=O)cc(OC)c1OC	-	-	-	-	-
Cc1cccc(N2C(=O)c3cccc4c(N)ccc(c34)C2=O)c1	-	267.9	-	.	.
SMILES	GPR7 antagonist	CRFBP-R2 agonist	CRFBP-R2 block	TRPML3 ag	TRPN1 ag
C=C1C(=O)C=C2CN(C(=O)c3ccccc3)[C@@](Cc3ccc(F)cc3)(C(=O)OC)[C@@H]12	85.4	-	-	-	36.8
CC12CCC(C(=O)Nc3ncc([N+](=O)[O-])s3)(OC1=O)C2(C)C (configuration not stated)	-	-	63	-	-
COc1ccc(C(=O)N2CCN(c3ccc(C)c(C)c3)CC2)cc1OC	20.3	-	-	-	-
CCCCc1nc(NCCO)c(C#N)c2c1CCCC2	-	-	-	-	-
CCCCN(C(=O)c1cccc(S(=O)(=O)N2CC(C)OC(C)C2)c1)c1c(N)n(CC(C)C)c(=O)[nH]c1=O (configuration not stated)	-	-	-	.	.
CCOC(=O)c1cc(C#N)c(SC)nc1C	-	-	-	-	-
CCOC(=O)c1sc(NC(=O)Nc2ccc(F)cc2)nc1C	-	-	-	-	-
S=C1NCN(CCc2ccccc2)CN1Cc1ccccc1	-	-	107.8	-	-
COc1cc(F)ccc1CN1CCC(n2nccc2NC(=O)C2CCOC2)CC1 (configuration not stated)	-	-	-	.	.
c1ccc(-c2cc3nccc(-c4ccccn4)n3n2)cc1	-	-	60	-	-
CCCN(CC(=O)Nc1ccc(NC(C)=O)cc1)CC(=O)Nc1ccc(F)c(F)c1F	-	-	-	.	.
